Active and inactive are the calls of the source. The calls are words filed in the database; no cut-off is given here.
Columns and labels:
NCI-H226 = test: Growth inhibition of human NCI-H226 cells assessed as growth percent at 10 uM incubated for 48 hrs by sulforhodamine B assay relative to control; type: functional; conditions: NCI-H226, 48 h, read-out: Activity
RT-4 [1] = test: Growth inhibition of human RT4 cells at 1000 uM measured after 5 mins by Celltiter-Glo luminescent cell viability assay; type: functional, cell-based
Method in brief: (§1)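 Cells seeded 10000/well, 24 h, then exposed in ATCC-recommended medium to 62.5–2000 μM (two-fold steps) or vehicle for the set time (5–60 min), then normal medium. After 24 h, plates equilibrated 30 min at room temperature, CellTiter-Glo added, 2 min at room temperature, luminescence read. Survival relative to vehicle control; quadruplicate.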

Mus musculus [2] = test: (§2) Antitumor activity against anesthetized BBN-induced bladder tumor mouse model assessed as increase in cleaved caspase 3 level in dysplasia region at 1500 uM administered via intravesical instillation treated for 1 hr administered as 2 doses at 24 hrs interval and measured at 24 hrs after final treatment by hematoxylin and eosin staining based immunohistochemical analysis; type: functional, organism-based
UACC-257 = test: Growth inhibition of human UACC257 cells assessed as growth percent at 10 uM incubated for 48 hrs by sulforhodamine B assay relative to control; type: functional; conditions: UACC-257, 48 h, read-out: Activity
RPMI-8226 = test: Growth inhibition of human RPMI8226 cells assessed as growth percent at 10 uM incubated for 48 hrs by sulforhodamine B assay relative to control; type: functional; conditions: RPMI-8226, 48 h, read-out: Activity
RT-4 [3] = test: Growth inhibition of human RT4 cells measured after 1 hr by Celltiter-Glo luminescent cell viability assay; type: functional; conditions: RT-4, 1 h; method in brief: as §1
TCC-SUP = test: Growth inhibition of human TCCSUP cells measured after 1 hr by Celltiter-Glo luminescent cell viability assay; type: functional; method in brief: as §1
U-251 = test: Growth inhibition of human U251 cells assessed as growth percent at 10 uM incubated for 48 hrs by sulforhodamine B assay relative to control; type: functional; conditions: U-251, 48 h, read-out: Activity
SN12C = test: Growth inhibition of human SN12C cells assessed as growth percent at 10 uM incubated for 48 hrs by sulforhodamine B assay relative to control; type: functional; conditions: read-out: Activity
UMUC3 = test: Anticlonogenic activity against human UM-UC-3 cells assessed as no colony formation at 250 to 500 uM incubated for 1 hr measured after culturing in normal medium for 10 days by crystal violet staining assay; type: functional, cell-based
Method in brief: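 Cells seeded at 500/well, treated 24 h later with 250 or 500 μM drug or vehicle for 1 h. Cells were then grown in normal media for 10 days, stained with 0.5% crystal violet in 20% MeOH/water at 4 °C for 5 min, washed, dried and imaged. Run in triplicate.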

Hs-578T = test: Growth inhibition of human Hs 578T cells assessed as growth percent at 10 uM incubated for 48 hrs by sulforhodamine B assay relative to control; type: functional; conditions: read-out: Activity
SW-620 = test: Growth inhibition of human SW620 cells assessed as growth percent at 10 uM incubated for 48 hrs by sulforhodamine B assay relative to control; type: functional; conditions: SW-620, 48 h, read-out: Activity
RT-112 [4] = test: Cell cycle arrest in human RT112 cells assessed as increase in cell accumulation at sub-G1 phase at 250 uM incubated for 1 hr measured after culturing in normal medium for 24 hrs by propidium iodide/RNase staining based FACScan flow cytometry analysis; type: functional
Method in brief: (§3)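 Seeded at 300,000 cells/well in triplicate per treatment; 24 h later exposed to 250 or 500 μM or vehicle for 1 h. After 24 h in normal media, media plus cells were collected, washed, fixed in cold 70% ethanol (4 °C, 30 min), treated with phosphate citric acid buffer, stained with PI/RNase and gated for sub-G1 by flow cytometry.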

RT-112 [5] = test: Growth inhibition of human RT112 cells measured after 1 hr by Celltiter-Glo luminescent cell viability assay; type: functional; conditions: RT-112, 1 h; method in brief: as §1
EKVX = test: Growth inhibition of human EKVX cells assessed as growth percent at 10 uM incubated for 48 hrs by sulforhodamine B assay relative to control; type: functional; conditions: read-out: Activity
SW780 = test: Growth inhibition of human SW780 cells measured after 1 hr by Celltiter-Glo luminescent cell viability assay; type: functional; conditions: SW780, 1 h; method in brief: as §1
MCF7 = test: Growth inhibition of human MCF7 cells assessed as growth percent at 10 uM incubated for 48 hrs by sulforhodamine B assay relative to control; type: functional; conditions: MCF7, 48 h, read-out: Activity
OVCAR-3 = test: Growth inhibition of human OVCAR3 cells assessed as growth percent at 10 uM incubated for 48 hrs by sulforhodamine B assay relative to control; type: functional; conditions: OVCAR-3, 48 h, read-out: Activity
RT-112 [6] = test: Induction of mitochondrial membrane depolarization in human RT112 cells at 200 uM measured after 2 to 4 hrs by JC-1 staining based confocal microscopy; type: functional, cell-based
Method in brief: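 RT112 cells, 200000 per glass-bottom dish, plated overnight. Exposed to 200 μM for 45 min, then JC-1 added (final 10 μg/mL) for 15 min. Confocal live imaging, excitation 485 nm, emission 530 and 590 nm, every 15 min for 6 h. Red punctate staining taken as polarized mitochondria, green as depolarized. CCCP as positive control.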

[7] = Solubility of compound in water; type: physicochemical
Mus musculus [8] = test: as §2, with “necrotic” for “dysplasia”; type: functional, organism-based
HCT-116 = test: Growth inhibition of human HCT116 cells assessed as growth percent at 10 uM incubated for 48 hrs by sulforhodamine B assay relative to control; type: functional; conditions: HCT-116, 48 h, read-out: Activity
RT-112 [9] = test: Cell cycle arrest in human RT112 cells assessed as cell accumulation at sub-G1 phase at 500 uM incubated for 1 hr measured after culturing in normal medium for 24 hrs by propidium iodide/RNase staining based FACScan flow cytometry analysis; type: functional; method in brief: as §3
UACC-62 = test: Growth inhibition of human UACC62 cells assessed as growth percent at 10 uM incubated for 48 hrs by sulforhodamine B assay relative to control; type: functional; conditions: UACC-62, 48 h, read-out: Activity
RT-112 [10] = test: Growth inhibition of human RT112 cells at 500 uM measured after 1 hr by Celltiter-Glo luminescent cell viability assay relative to control; type: functional; conditions: RT-112, 1 h, read-out: GI; method in brief: as §1
SK-MEL-2 = test: Growth inhibition of human SK-MEL-2 cells assessed as growth percent at 10 uM incubated for 48 hrs by sulforhodamine B assay relative to control; type: functional; conditions: SK-MEL-2, 48 h, read-out: Activity
5637 = test: Growth inhibition of human 5637 cells measured after 1 hr by Celltiter-Glo luminescent cell viability assay; type: functional; conditions: Homo sapiens, 5637, 1 h
Method in brief: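 Seeded at 10000 cells/well and grown 24 h, then exposed to 62.5–2000 μM (two-fold steps) or vehicle in growth medium for 1 h. Medium was replaced with normal medium for 24 h before CellTiter-Glo luminescence was read. Survival was expressed relative to vehicle, with quadruplicate wells, and GI50 was calculated.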

Malme-3M = test: Growth inhibition of human MALME-3M cells assessed as growth percent at 10 uM incubated for 48 hrs by sulforhodamine B assay relative to control; type: functional; conditions: read-out: Activity

## [Br-].[Br-].c1ccc([P+](CCCc2n(Cc3ccc4ccccc4c3)c3ccccc3[n+]2Cc2ccc3ccccc3c2)(c2ccccc2)c2ccccc2)cc1
NCI-H226
  growth at 10 µM: 83.5%
RT-4 [1]
  growth inhibition (GI): Active
Mus musculus [2]
  Activity: Active
UACC-257
  growth at 10 µM: 84%
RPMI-8226
  growth at 10 µM: 6.9%
RT-4 [3]
  GI50: 150 µM
TCC-SUP
  GI50: 240 µM
U-251
  growth at 10 µM: 46.5%
SN12C
  growth at 10 µM: 55%
UMUC3
  inhibition: Active
Hs-578T
  growth at 10 µM: 68.6%
SW-620
  growth at 10 µM: 35.2%
RT-112 [4]
  Activity: Active
RT-112 [5]
  GI50: 200 µM
EKVX
  growth at 10 µM: 59.4%
SW780
  GI50: 200 µM
MCF7
  growth at 10 µM: 73.9%
OVCAR-3
  growth at 10 µM: 75.8%
RT-112 [6]
  Activity: Active
[7]
  solubility: 8000 µg/mL
Mus musculus [8]
  Activity: Active
HCT-116
  growth at 10 µM: 24.2%
RT-112 [9]
  Activity: inactive
UACC-62
  growth at 10 µM: 37.8%
RT-112 [10]
  inhibition of growth at 500 µM: 100%
SK-MEL-2
  growth at 10 µM: 100%
5637
  GI50: 200 µM
Malme-3M
  growth at 10 µM: 65.2%

— ChEMBL document CHEMBL4312027, “Synthesis, characterization, and biological activity of a triphenylphosphonium-containing imidazolium salt against select bladder cancer cell lines” (Eur J Med Chem, 2020)
